In ChEMBL document CHEMBL4177701, “A novel series of enoyl reductase inhibitors targeting the ESKAPE pathogens, Staphylococcus aureus and Acinetobacter baumannii” (Bioorg Med Chem, 2018):
Converted amounts (≈) assume the structure as drawn. The source made the active and inactive calls. No cut-off for these calls is given here.

How the values were obtained:
[1] = Competitive inhibition of Acinetobacter baumannii 2208 ATCC 19606 FabI using crotonyl-CoA as substrate in presence of NADPH/NADH after 10 mins by fluorescence assay; parameters: species or system Acinetobacter baumannii ATCC 19606 = CIP 70.34 = JCM 6841
[2] = biological target: T1, Enoyl-[acyl-carrier-protein] reductase [NADPH] FabI (Staphylococcus aureus) (UniProt Q6GI75); assay: Binding affinity to Staphylococcus aureus subsp. aureus Rosenbach ATCC 43300 FabI by SPR assay
T1 sequence (whole entry): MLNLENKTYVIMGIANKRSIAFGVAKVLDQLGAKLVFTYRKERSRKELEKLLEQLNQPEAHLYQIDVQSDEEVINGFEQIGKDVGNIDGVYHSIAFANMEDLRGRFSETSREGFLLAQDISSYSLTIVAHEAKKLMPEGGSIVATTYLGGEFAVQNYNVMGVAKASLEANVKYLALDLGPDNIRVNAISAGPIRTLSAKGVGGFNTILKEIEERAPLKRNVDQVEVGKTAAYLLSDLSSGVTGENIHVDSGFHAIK

Acinetobacter baumannii [3] = assay: Synergistic antibacterial activity against Acinetobacter baumannii 2208 ATCC 19606 assessed as colistin MIC by checkerboard method; format: functional; details: ATCC 19606 = CIP 70.34 = JCM 6841 2208
Staphylococcus aureus [4] = assay: Antibacterial activity against Staphylococcus aureus RN4220 by microbroth dilution method; format: functional
Outline: (§1)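 Broth microdilution MIC; reported value is mean of at least two runs, within two-fold experimental uncertainty.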

Acinetobacter baumannii [5] = assay: Antibacterial activity against Acinetobacter baumannii 2208 ATCC 19606 by microbroth dilution method; format: functional; details: ATCC 19606 = CIP 70.34 = JCM 6841 2208
Outline: (§2)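 Microbroth dilution MIC; each value is the mean of at least two runs, within two-fold experimental uncertainty.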

Escherichia coli [6] = assay: Antibacterial activity against Escherichia coli BW25113 mutant by microbroth dilution method; format: functional; outline: as §1
Acinetobacter baumannii [7] = assay: Synergistic antibacterial activity against MDR Acinetobacter baumannii ATCC BAA-1605 assessed as fold reduction in colistin MIC by checkerboard method; format: functional
[8] = Inhibition of Acinetobacter baumannii 2208 ATCC 19606 FabI using crotonyl-CoA as substrate in presence of NADPH/NADH after 10 mins by fluorescence assay; parameters: species or system Acinetobacter baumannii ATCC 19606 = CIP 70.34 = JCM 6841
Outline: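 AbFabI, 200 nM, in 50 mM MES/100 mM NaCl with 200 μM NADH, 0.1 mg/mL BSA and 0.01% triton. Reaction started with 300 μM crotonyl-CoA. NADH fluorescence read at 340/460 nm. Compounds tested at 0.4 nM–200 μM. Initial 10-min slopes were compared with a DMSO no-compound control. At least two independent experiments, each in duplicate; two-fold uncertainty.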

[9] = system: Acinetobacter baumannii ATCC 19606 = CIP 70.34 = JCM 6841; assay: Binding affinity to Acinetobacter baumannii 2208 ATCC 19606 FabI by SPR assay
Staphylococcus aureus [10] = assay: Antibacterial activity against Staphylococcus aureus RN4220 over-expressing FabI by microbroth dilution method; format: functional; outline: as §1
Staphylococcus aureus [11] = assay: Antibacterial activity against Staphylococcus aureus Newman by microbroth dilution method; format: functional; outline: as §2
Staphylococcus aureus [12] = assay: Antibacterial activity against methicillin-resistant Staphylococcus aureus subsp. aureus Rosenbach ATCC 43300 by microbroth dilution method; format: functional; outline: as §1
Acinetobacter baumannii [13] = assay: Synergistic antibacterial activity against Acinetobacter baumannii 2208 ATCC 19606 assessed as fractional inhibitory concentration in presence of colistin by checkerboard method; format: functional, ATCC 19606 = CIP 70.34 = JCM 6841 2208
Acinetobacter baumannii [14] = assay: Synergistic antibacterial activity against Acinetobacter baumannii 2208 ATCC 19606 in presence of colistin by checkerboard method; format: functional; details: ATCC 19606 = CIP 70.34 = JCM 6841 2208
[15] = biological target: T2, Enoyl-[acyl-carrier-protein] reductase [NADPH] FabI (Staphylococcus aureus, UniProt Q6GI75); assay: Competitive inhibition of Staphylococcus aureus subsp. aureus Rosenbach ATCC 43300 FabI using crotonyl-CoA as substrate in presence of NADPH/NADH after 10 mins by fluorescence assay
T2 sequence (Q6GI75 whole entry): T1 sequence (whole entry)

[16] = Protein binding in human serum; format: ADME, cell-free; details: read-out: PB (converted)
[17] = Protein binding in rat serum; format: ADME, cell-free; details: read-out: PB (converted)
[18] = Protein binding in mouse serum; format: ADME, cell-free; details: read-out: PB (converted)
[19] = Protein binding in dog serum; format: ADME, cell-free, Canis lupus familiaris; details: read-out: PB (converted)
HepG2 [20] = assay: Cytotoxicity against human HepG2 cells assessed as reduction in cell viability after 24 hrs in presence of 0.5% FBS by MTT assay; format: cell-based; details: HepG2, 24 h
Outline: (§3)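 HepG2 cells in EMEM with either 10% FBS or 0.5% FBS plus 10% Cell-Ess serum replacement. Seeded at 25,000 cells/well and incubated overnight at 37 °C, 5% CO2. Treated 24 h at 100–3 μg/mL, with matched DMSO controls. MTT added for 2 h, formazan extracted in DMSO, absorbance read at 570 nm. Run in duplicate; IC50 taken from the viability plot against the DMSO control.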

HepG2 [21] = assay: Cytotoxicity against human HepG2 cells assessed as reduction in cell viability after 24 hrs in presence of 10% FBS by MTT assay; format: cell-based; details: HepG2, 24 h; outline: as §3
Staphylococcus aureus [22] = assay: Selectivity ratio of MIC for Staphylococcus aureus RN4220 over-expressing FabI to MIC for Staphylococcus aureus RN4220; format: functional
Acinetobacter baumannii [23] = assay: Synergistic antibacterial activity against MDR Acinetobacter baumannii ATCC BAA-1605 assessed as fractional inhibitory concentration in presence of colistin by checkerboard method; format: functional
[24] = Selectivity index, ratio for IC50 for human HepG2 cells to MIC for Staphylococcus aureus RN4220 over-expressing FabI; format: toxicity
Escherichia coli [25] = assay: Antibacterial activity against Escherichia coli BW25113 harboring TolC deletion mutant by microbroth dilution method; format: functional; outline: as §1
Acinetobacter baumannii [26] = assay: Synergistic antibacterial activity against MDR Acinetobacter baumannii ATCC BAA-1605 in presence of colistin by checkerboard method; format: functional
Outline: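 Checkerboard broth dilution in tryptic soy broth. Colistin 4 to 0.03 μg/mL against analog 100 to 0.19 μg/mL, crossed. Clear wells scored. ΣFIC = C/MIC(compound) + C/MIC(partner); <0.5 synergy, 0.5–2 indifference, >2 antagonism.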

Acinetobacter baumannii [27] = assay: Synergistic antibacterial activity against Acinetobacter baumannii 2208 ATCC 19606 assessed as fractional inhibitory concentration in presence of polymixin B by checkerboard method; format: functional, ATCC 19606 = CIP 70.34 = JCM 6841 2208
Acinetobacter baumannii [28] = assay: Synergistic antibacterial activity against Acinetobacter baumannii 2208 ATCC 19606 assessed as polymixin B MIC by checkerboard method; format: functional; details: ATCC 19606 = CIP 70.34 = JCM 6841 2208
[29] = Selectivity index, ratio for IC50 for human HepG2 cells to MIC for Staphylococcus aureus RN4220; format: toxicity; details: read-out: Selectivity Index
[30] = Selectivity index, ratio for IC50 for human HepG2 cells to MIC for methicillin-resistant Staphylococcus aureus subsp. aureus Rosenbach ATCC 43300; format: toxicity
Acinetobacter baumannii [31] = assay: Synergistic antibacterial activity against Acinetobacter baumannii 2208 ATCC 19606 in presence of polymixin B by checkerboard method; format: functional; details: ATCC 19606 = CIP 70.34 = JCM 6841 2208
Acinetobacter baumannii [32] = assay: Synergistic antibacterial activity against MDR Acinetobacter baumannii ATCC BAA-1605 assessed as colistin MIC by checkerboard method; format: functional
[33] = Solubility of the compound; format: physicochemical
[34] = biological target: T2, Enoyl-[acyl-carrier-protein] reductase [NADPH] FabI; assay: Inhibition of Staphylococcus aureus subsp. aureus Rosenbach ATCC 43300 FabI using crotonyl-CoA as substrate in presence of NADPH/NADH after 10 mins by fluorescence assay
Outline: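 SaFabI enzyme, 300 nM, in 50 mM MES/100 mM NaCl with 200 μM NADPH, 0.1 mg/mL BSA, 0.01% triton; started with 400 μM crotonyl-CoA. NADPH fluorescence at 340/460 nm. Compounds 0.4 nM–200 μM. Slopes over first 10 min compared with DMSO control for % inhibition. At least two independent experiments, each in duplicate. Two-fold experimental uncertainty.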

SMILES	Ki [1] [µM]	Activity [2]	MIC (Acinetobacter baumannii [3]) [mg/L]	MIC (Staphylococcus aureus [4]) [mg/L]	MIC (Acinetobacter baumannii [5]) [mg/L]	MIC (Escherichia coli [6]) [mg/L]	fold change (FC) (Acinetobacter baumannii [7])	IC50 [8] [µM]	Activity [9]	MIC (Staphylococcus aureus [10]) [mg/L]	MIC (Staphylococcus aureus [11]) [µM]	MIC (Staphylococcus aureus [12]) [mg/L]	FIC (Acinetobacter baumannii [13])	MIC (Acinetobacter baumannii [14]) [mg/L]	Ki [15] [µM]	IC50 (HepG2 [20]) [mg/L]	IC50 (HepG2 [21]) [mg/L]	Selectivity ratio (Staphylococcus aureus [22])	FIC (Acinetobacter baumannii [23])	MIC (Acinetobacter baumannii [26]) [mg/L]	also measured
O=C(Cc1ccccc1Cl)N1CCC(c2ccccn2)C1 (racemic)	15.4	Active	0.39	100 (≈ 332 µM)	> 200	> 200	10	30.7	Active	200 (≈ 665 µM)	166 (≈ 50 µg/mL)	200 (≈ 665 µM)	0.5	50	6.8	–	–	–	–	–	–
Cc1c(CN(C)C(=O)/C=C/c2cnc3c(c2)CCC(=O)N3)oc2ccccc12 [AFN-1252]	–	–	–	–	–	–	–	–	–	–	–	–	–	–	–	–	–	–	–	–	fraction unbound [16]: 0.05; fraction unbound [17]: 0.05; fraction unbound [18]: 0.05; fraction unbound [19]: 0.05
O=C(Cc1ccccc1F)N1CCC(c2ccccc2)C1 (racemic)	2	Active	0.19	50 (≈ 176 µM)	> 200	> 200	–	3.9	Active	200 (≈ 706 µM)	176 (≈ 50 µg/mL)	100 (≈ 353 µM)	0.25	25	1.9	76	160	–	–	–	–
O=C(Cc1c(F)cccc1Cl)N1CCC(c2ccc3c(c2)OCO3)C1 (racemic)	> 100	Active	–	25 (≈ 69.1 µM)	> 200	> 200	–	> 200	Active	–	69.1 (≈ 25 µg/mL)	> 200	–	–	0.7	–	–	>4	–	–	–
O=C(Cc1cccc(F)c1F)N1CCC(c2ccccc2)C1 (racemic)	4.7	Active	0.19	50 (≈ 166 µM)	> 200	> 200	–	9.3	Active	200 (≈ 664 µM)	166 (≈ 50 µg/mL)	100 (≈ 332 µM)	0.25	25	2.7	68	125	–	–	–	–
O=C(Cc1c(F)cccc1F)N1CCC(c2ccccc2)C1 (racemic)	3.5	Active	0.19	50 (≈ 166 µM)	> 200	> 200	–	6.9	Active	> 200	166 (≈ 50 µg/mL)	> 200	0.25	25	0.7	> 200	237	–	–	–	–
COc1ccccc1C1CCN(C(=O)/C=C/c2ccc(NC(C)=O)nc2)C1 (racemic)	0.2	Active	0.39	–	> 200	–	10	0.42	Active	–	34.2 (≈ 12.5 µg/mL)	–	–	25	1.3	138	219	4	0.31	12.5	Selectivity ratio [24]: 4.4; MIC (Escherichia coli [25]): 0.75 mg/L (≈ 2.05 µM); FIC (Acinetobacter baumannii [27]): 0.37; MIC (Acinetobacter baumannii [28]): 15 mg/L; Selectivity ratio [29]: > 10; Selectivity ratio [30]: 8.8; MIC (Acinetobacter baumannii [31]): 50 mg/L; MIC (Acinetobacter baumannii [32]): 0.78 mg/L
COc1ccccc1C1CCN(C(=O)Cc2c(F)cccc2F)C1 (racemic)	1.5	Active	0.19	–	> 200	> 200	–	3	Active	–	151 (≈ 50 µg/mL)	> 200	0.38	50	2.1	65	279	–	–	–	–
O=C(Cc1ccccc1Cl)N1CCC(c2ccc3c(c2)OCO3)C1 (racemic)	3.9	Active	0.78	–	> 200	–	10	7.8	Active	> 200	18.2 (≈ 6.26 µg/mL)	25 (≈ 72.7 µM)	0.28	6.25	0.9	46	64	>4	0.31	12.5	MIC (Escherichia coli [25]): 25 mg/L (≈ 72.7 µM); MIC (Acinetobacter baumannii [32]): 0.78 mg/L
O=C(Cc1ccccc1)N1CCC(c2ccccc2)C1 (stereo not given)	–	–	–	–	–	–	–	–	–	–	–	–	–	–	–	–	–	–	–	–	solubility [33]: Insoluble
COc1ccccc1C1CCN(C(=O)Cc2ccccc2Cl)C1 (racemic)	1.8	Active	0.39	–	> 200	> 200	10	3.6	Active	50 (≈ 152 µM)	75.8 (≈ 25 µg/mL)	–	0.19	12.5	0.2	39	75	4	0.25	25	MIC (Acinetobacter baumannii [32]): 0.39 mg/L
CC(=O)Nc1ccc(CC(=O)N2CCC(c3ccccc3)C2)cc1 (racemic)	> 50	Active	–	–	> 200	–	–	> 100	Active	> 200	–	> 200	–	–	> 37.1	–	–	–	–	–	MIC (Escherichia coli [25]): > 200 mg/L; IC50 [34]: > 100 µM
O=C(Cc1ccccc1Cl)N1CCC(c2ccccc2)C1 (racemic)	1.6	Active	0.39	–	> 200	–	10	3.1	Active	–	41.7 (≈ 12.5 µg/mL)	–	0.31	12.5	4	55	79	4	0.25	25	FIC (Acinetobacter baumannii [27]): 0.28; MIC (Acinetobacter baumannii [28]): 3.75 mg/L; MIC (Acinetobacter baumannii [31]): 50 mg/L; MIC (Acinetobacter baumannii [32]): 0.78 mg/L
